Measurements reported in ChEMBL document CHEMBL1122182, “Structure-activity studies on the C-terminal amide of substance P” (1982).
Where a SMILES comes first, the peptide text is derived from it. [ ]: non-standard residue; d: D form. The star is where a group is joined. Nle = CCCC[C@H](N)C(=O)O; NEt2 = CCN(CC)*; X1 = CN(C)N*; NHNH2 = NN*

Tests used:
Assay type in all cases: functional
Cavia porcellus [1] = species on record: Cavia porcellus; test: In vitro relative affinity was measured in guinea pig ileum
Outline: (§1)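 Contraction of isolated guinea pig ileum. Peptide solutions were prepared and used the same day, then discarded. Responses were expressed as pD2, intrinsic activity (αE) and relative affinity.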

Cavia porcellus [2] = species on record: Cavia porcellus; test: In vitro intrinsic activity was measured in guinea pig ileum; outline: as §1
Cavia porcellus [3] = species on record: Cavia porcellus; test: In vitro (pD2) the negative log of the dose which causes half-maximal contraction was measured in guinea pig ileum; outline: as §1
Rattus norvegicus = test: In vivo relative blood pressure potency was measured in rat

Row | SMILES | RA (Cavia porcellus [1]) [%] | Activity (Cavia porcellus [2]) | pD2 (Cavia porcellus [3]) | RBP (Rattus norvegicus) [%]
1 | CSCC[C@H](NC(=O)[C@H](CC(C)C)NC(=O)CNC(=O)[C@H](Cc1ccccc1)NC(=O)[C@H](Cc1ccccc1)NC(=O)[C@H](CCC(N)=O)NC(=O)[C@@H](N)CCC(N)=O)C(N)=O (H-QQFFGLM-NH2) | 100 | 1 | 8.77 | 100
2 | CNC(=O)[C@H](CCSC)NC(=O)[C@H](CC(C)C)NC(=O)CNC(=O)[C@H](Cc1ccccc1)NC(=O)[C@H](Cc1ccccc1)NC(=O)[C@H](CCC(N)=O)NC(=O)[C@@H](N)CCC(N)=O (H-QQFFGLM-NHMe) | 1 | 0.85 | 6.77 | 5
3 | CSCC[C@H](NC(=O)[C@H](CC(C)C)NC(=O)CNC(=O)[C@H](Cc1ccccc1)NC(=O)[C@H](Cc1ccccc1)NC(=O)[C@H](CCC(N)=O)NC(=O)[C@@H](N)CCC(N)=O)C(=O)NN (H-QQFFGLM-NHNH2) | 1 | 1 | 6.8 | 0.4
4 | CSCC[C@H](NC(=O)[C@H](CC(C)C)NC(=O)CNC(=O)[C@H](Cc1ccccc1)NC(=O)[C@H](Cc1ccccc1)NC(=O)[C@H](CCC(N)=O)NC(=O)[C@@H](N)CCC(N)=O)C(=O)N(C)C (H-QQFFGLM-NMe2) | <0.01 | – | – | 0.2
5 | COC(=O)[C@H](CCSC)NC(=O)[C@H](CC(C)C)NC(=O)CNC(=O)[C@H](Cc1ccccc1)NC(=O)[C@H](Cc1ccccc1)NC(=O)[C@H](CCC(N)=O)NC(=O)[C@@H](N)CCC(N)=O (H-QQFFGLM-OMe) | 3.37 | 1 | 7.3 | 1
6 | CSCC[C@H](NC(=O)[C@H](CC(C)C)NC(=O)CNC(=O)[C@H](Cc1ccccc1)NC(=O)[C@H](Cc1ccccc1)NC(=O)[C@H](CCC(N)=O)NC(=O)[C@@H](N)CCC(N)=O)C(=O)NN(C)C (H-QQFFGLM-X1) | 0.53 | – | 6.6 | <0.05
7 | CCCC[C@H](NC(=O)[C@H](CC(C)C)NC(=O)CNC(=O)[C@H](Cc1ccccc1)NC(=O)[C@H](Cc1ccccc1)NC(=O)[C@H](CCC(N)=O)NC(=O)[C@@H](N)CCC(N)=O)C(=O)N(CC)CC (H-QQFFGL[Nle]-NEt2) | 1.3 | 1 | 6.03 | 0.2
8 | CCCC[C@H](NC(=O)[C@H](CC(C)C)NC(=O)CNC(=O)[C@H](Cc1ccccc1)NC(=O)[C@H](Cc1ccccc1)NC(=O)[C@H](CCC(N)=O)NC(=O)[C@@H](N)CCC(N)=O)C(N)=O (H-QQFFGL[Nle]-NH2) | – | 1 | 7.93 | –
9 | CCCC[C@H](NC(=O)[C@H](CC(C)C)NC(=O)CNC(=O)[C@H](Cc1ccccc1)NC(=O)[C@H](Cc1ccccc1)NC(=O)[C@H](CCC(N)=O)NC(=O)[C@@H](N)CCC(N)=O)C(=O)NN (H-QQFFGL[Nle]-NHNH2) | 5 | 1 | 6.63 | 5.2
10 | CCCC[C@H](NC(=O)[C@H](CC(C)C)NC(=O)CNC(=O)[C@H](Cc1ccccc1)NC(=O)[C@H](Cc1ccccc1)NC(=O)[C@H](CCC(N)=O)NC(=O)[C@@H](N)CCC(N)=O)C(=O)O (H-QQFFGL[Nle]-OH) | 2.6 | 1 | 6.34 | 1.5
11 | CCCC[C@H](NC(=O)[C@H](CC(C)C)NC(=O)CNC(=O)[C@H](Cc1ccccc1)NC(=O)[C@H](Cc1ccccc1)NC(=O)[C@H](CCC(N)=O)NC(=O)[C@@H](N)CCC(N)=O)C(=O)OC (H-QQFFGL[Nle]-OMe) | 3.5 | 1 | 6.47 | 1.5
